Results: ChEMBL document CHEMBL2176871, “Development of ligands at γ-aminobutyrric acid type A (GABAA) receptor subtype as new agents for pain relief” (Bioorg Med Chem, 2011)
Active and inactive are the calls of the source.

Tests used:
Rattus norvegicus [1] = assay: Antinociceptive activity in Sprague-Dawley rat mononeuropathy pain model assessed as increase in injured paw pressure at 30 mg/kg, po after 15 mins by paw pressure test relative to non-treated control; type: functional
Outline: (§1)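 Chronic constriction injury: loose ligatures placed on the common sciatic nerve under chloral hydrate; contralateral sham dissection. Tested 14 days after surgery. Paw pressure applied at 32 g/s; threshold taken as the force causing the first struggle; cut-off 250 g; pretest outliers (<40 g or >75 g) excluded. Oral dosing in 10 ml/kg; read at 15, 30 and 45 min; compared with a CMC-treated group.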

Rattus norvegicus [2] = assay: Toxicity in Sprague-Dawley rat mononeuropathy pain model assessed as effect on contralateral paw pressure at 30 mg/kg, po after 30 mins by paw pressure test; type: organism-based; parameters: dose 30 mg/kg, route oral; settings: in vivo, 0.5 h
Outline: (§2)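 Same sciatic-ligation rat model, 14 days after surgery. Threshold measured on the non-operated contralateral hind paw by analgesimeter at 32 g/s; first-struggle endpoint; 250 g cut-off; pretest rats outside 40–75 g rejected. Compound given po in 10 ml/kg; readings at 15, 30 and 45 min.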

Rattus norvegicus [3] = assay: Toxicity in Sprague-Dawley rat mononeuropathy pain model assessed as effect on contralateral paw pressure at 30 mg/kg, po after 15 mins by paw pressure test; type: organism-based; parameters: dose 30 mg/kg, route oral; settings: in vivo, 0.25 h; outline: as §2
Rattus norvegicus [4] = assay: Antinociceptive activity in Sprague-Dawley rat mononeuropathy pain model assessed as increase in injured paw pressure at 30 mg/kg, po after 45 mins by paw pressure test relative to non-treated control; type: functional; outline: as §1
Rattus norvegicus [5] = assay: Antinociceptive activity in Sprague-Dawley rat mononeuropathy pain model assessed as increase in injured paw pressure at 30 mg/kg, po after 30 mins by paw pressure test relative to non-treated control; type: functional; outline: as §1
Rattus norvegicus [6] = assay: Toxicity in Sprague-Dawley rat mononeuropathy pain model assessed as effect on contralateral paw pressure at 30 mg/kg, po after 45 mins by paw pressure test; type: organism-based; parameters: dose 30 mg/kg, route oral; settings: in vivo, 0.75 h; outline: as §2
Bos taurus = species on record: Bos taurus; assay: Displacement of [3H]Ro151788 from GABA(A)/BzR in bovine cerebral cortex membrane at 10 uM; type: cell membranes
Outline: (§3)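 Bovine cerebral cortex membranes in 50 mM Tris-citrate pH 7.4; [3H]flumazenil displacement. Compounds first tested at a fixed 10 µM; Ki determined only when inhibition exceeded 80%, using at least six concentrations. Five experiments run in triplicate; IC50 obtained by iterative curve fitting and converted to Ki with the Cheng–Prusoff equation.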

[7] = Displacement of [3H]Ro151788 from GABA(A)/BzR in bovine cerebral cortex membrane; type: cell membranes, Bos taurus; outline: as §3
Mus musculus [8] = assay: Antihyperalgesic activity against streptozotocin-induced hyperalgesia in Swiss albino mouse […] assessed as licking latency time at 30 mg/kg, po after 30 mins by hot plate test (reference value: 8.8 +/- 0.7 secs); type: functional
Mus musculus [9] = assay: Antihyperalgesic activity Swiss albino mouse […] assessed as licking latency time at 30 mg/kg, po after 60 mins by hot plate test (reference value: 16.6 +/- 0.8 secs); type: functional
Outline: (§4)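 Hot plate at 52.5 ± 0.1 °C in non-diabetic male Swiss mice. Latency to licking of fore or hind paws was timed before dosing and every 15 min up to 60 min after oral dosing. Mice with pretest latencies below 12 s or above 18 s were excluded. Cut-off was 45 s.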

Mus musculus [10] = assay: Antihyperalgesic activity against streptozotocin-induced hyperalgesia in Swiss albino mouse […] assessed as licking latency time at 30 mg/kg, po after 60 mins by hot plate test (reference value: 8.8 +/- 0.7 secs); type: functional
Mus musculus [11] = assay: Antihyperalgesic activity Swiss albino mouse […] assessed as licking latency time at 30 mg/kg, po after 30 mins by hot plate test (reference value: 16.6 +/- 0.8 secs); type: functional; outline: as §4
Mus musculus [12] = assay: Antihyperalgesic activity Swiss albino mouse […] assessed as licking latency time at 30 mg/kg, po after 45 mins by hot plate test (reference value: 16.6 +/- 0.8 secs); type: functional; outline: as §4
Mus musculus [13] = assay: Anxiolytic-like activity in Swiss albino mouse at 30 mg/kg, po after 30 mins by light/dark box test; type: functional, organism-based; parameters: dose 30 mg/kg
Outline: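 Male Swiss mice tested in a two-compartment light/dark box. Transfers between compartments and time spent in the lit side recorded. Compound given po 30 min before testing, in 10 ml/kg; flumazenil given i.p. for antagonism; 8 mice per group.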

Mus musculus [14] = assay: Anticonvulsant activity in Swiss albino mouse […] assessed as protection against intraperitoneally administered pentylenetetrazol-induced seizures at 10 mg/kg, po after 30 mins; type: functional
Outline: (§5)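 Male Swiss albino mice. Compounds given po and PTZ 90 mg/kg injected 30 min later; PTZ was dissolved in 0.9% NaCl saline. Clonic generalized convulsions were recorded over 30 min. Each value is the mean of 10 mice. The methods give the PTZ route as s.c. and the table footnote gives it as ip.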

Mus musculus [15] = assay: Antihyperalgesic activity against streptozotocin-induced hyperalgesia in Swiss albino mouse […] assessed as licking latency time at 30 mg/kg, po after 45 mins by hot plate test (reference value: 8.8 +/- 0.7 secs); type: functional
Mus musculus [16] = assay: Antihyperalgesic activity against streptozotocin-induced hyperalgesia in Swiss albino mouse […] assessed as licking latency time at 30 mg/kg, po after 15 mins by hot plate test (reference value: 8.8 +/- 0.7 secs); type: functional
Mus musculus [17] = assay: Antihyperalgesic activity Swiss albino mouse […] assessed as licking latency time at 30 mg/kg, po after 15 mins by hot plate test (reference value: 16.6 +/- 0.8 secs); type: functional; outline: as §4
Mus musculus [18] = assay: Analgesic activity in Swiss albino mouse abdominal constriction model assessed as decrease in number of acetic acid-induced writhing at 30 to 60 mg/kg, po after 30 mins; type: functional, organism-based; settings: Abdomen
Outline: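 Male Swiss albino mice (23–30 g). Compounds given po in 1% CMC vehicle 30 min before the test. Acetic acid 0.6% injected i.p. at 10 ml/kg. Stretching movements were counted for 10 min, starting 5 min after the acetic acid injection. 8–15 mice per group.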

Rattus norvegicus [19] = assay: Toxicity in Sprague-Dawley rat mononeuropathy pain model assessed as effect on contralateral paw pressure at 10 mg/kg, po after 45 mins by paw pressure test; type: organism-based; parameters: dose 10 mg/kg, route oral; settings: in vivo, 0.75 h; outline: as §2
Mus musculus [20] = assay: Antihyperalgesic activity against streptozotocin-induced hyperalgesia in Swiss albino mouse […] assessed as licking latency time at 30 mg/kg, po after 45 mins by hot plate test (reference value: 9.3 +/- 0.7 secs); type: functional
Rattus norvegicus [21] = assay: Antinociceptive activity in Sprague-Dawley rat mononeuropathy pain model assessed as increase in injured paw pressure at 10 mg/kg, po after 30 mins by paw pressure test relative to non-treated control; type: functional; outline: as §1
Mus musculus [22] = assay: Antihyperalgesic activity against streptozotocin-induced hyperalgesia in Swiss albino mouse […] assessed as licking latency time at 30 mg/kg, po after 30 mins by hot plate test (reference value: 9.3 +/- 0.7 secs); type: functional
Mus musculus [23] = assay: Antihyperalgesic activity against streptozotocin-induced hyperalgesia in Swiss albino mouse […] assessed as licking latency time at 30 mg/kg, po after 15 mins by hot plate test (reference value: 9.3 +/- 0.7 secs); type: functional
Rattus norvegicus [24] = assay: Toxicity in Sprague-Dawley rat mononeuropathy pain model assessed as effect on contralateral paw pressure at 10 mg/kg, po after 30 mins by paw pressure test; type: organism-based; parameters: dose 10 mg/kg, route oral; settings: in vivo, 0.5 h; outline: as §2
Mus musculus [25] = assay: Anticonvulsant activity in Swiss albino mouse […] assessed as protection against intraperitoneally administered pentylenetetrazol-induced seizures at 30 mg/kg, po after 30 mins; type: functional; outline: as §5
Mus musculus [26] = assay: Antihyperalgesic activity Swiss albino mouse […] assessed as licking latency time at 30 mg/kg, po after 15 mins by hot plate test (reference value: 16.9 +/- 0.8 secs); type: functional; outline: as §4
Mus musculus [27] = assay: Antihyperalgesic activity Swiss albino mouse […] assessed as licking latency time at 30 mg/kg, po after 30 mins by hot plate test (reference value: 16.9 +/- 0.8 secs); type: functional; outline: as §4
Rattus norvegicus [28] = assay: Antinociceptive activity in Sprague-Dawley rat mononeuropathy pain model assessed as increase in injured paw pressure at 10 mg/kg, po after 45 mins by paw pressure test relative to non-treated control; type: functional; outline: as §1
Mus musculus [29] = assay: Antihyperalgesic activity Swiss albino mouse […] assessed as licking latency time at 30 mg/kg, po after 60 mins by hot plate test (reference value: 16.9 +/- 0.8 secs); type: functional; outline: as §4
Mus musculus [30] = assay: Antihyperalgesic activity Swiss albino mouse […] assessed as licking latency time at 30 mg/kg, po after 45 mins by hot plate test (reference value: 16.9 +/- 0.8 secs); type: functional; outline: as §4
Rattus norvegicus [31] = assay: Antinociceptive activity in Sprague-Dawley rat mononeuropathy pain model assessed as increase in injured paw pressure at 10 mg/kg, po after 15 mins by paw pressure test relative to non-treated control; type: functional; outline: as §1
Mus musculus [32] = assay: Antihyperalgesic activity against streptozotocin-induced hyperalgesia in Swiss albino mouse […] assessed as licking latency time at 30 mg/kg, po after 60 mins by hot plate test (reference value: 9.3 +/- 0.7 secs); type: functional
Rattus norvegicus [33] = assay: Toxicity in Sprague-Dawley rat mononeuropathy pain model assessed as effect on contralateral paw pressure at 10 mg/kg, po after 15 mins by paw pressure test; type: organism-based; parameters: dose 10 mg/kg, route oral; settings: in vivo, 0.25 h; outline: as §2

SMILES | inhibition (Bos taurus) [%] | Ki [7] [nM] | Activity (Rattus norvegicus [1]) [g] | Activity (Rattus norvegicus [2]) [g] | Activity (Rattus norvegicus [3]) [g] | Activity (Rattus norvegicus [4]) [g] | Activity (Rattus norvegicus [5]) [g] | Activity (Rattus norvegicus [6]) [g] | further results
O=C(c1cccs1)c1cnn2c1n[n+]([O-])c1ccc(Oc3ccccc3)cc12 |  |  | 37.7 | 57.8 | 60.6 | 43.2 | 38.4 | 61.2 | 
COc1ccccc1CNc1ccc2c(c1)n1ncc(I)c1n[n+]2[O-] | > 80 | 0.138 |  |  |  |  |  |  | 
Cc1cnn2c1n[n+]([O-])c1ccc(OCC(C)c3ccccc3)cc12 (racemic) | > 80 | 361 |  |  |  |  |  |  | 
CC(COc1ccc2c(c1)n1ncc(I)c1n[n+]2[O-])c1ccccc1 (racemic) | > 80 |  | 43.4 | 61.7 | 58.8 | 39 | 40.8 | 59.2 | Activity (Rattus norvegicus [19]): 57.9 g; Time (Mus musculus [20]): 17.8 s; Activity (Rattus norvegicus [21]): 43.5 g; Time (Mus musculus [22]): 17.5 s; Time (Mus musculus [23]): 16.4 s; Activity (Rattus norvegicus [24]): 63.5 g; Activity (Mus musculus [25]): 0%; Time (Mus musculus [26]): 17.2 s; Activity (Mus musculus [13]): Active; Time (Mus musculus [27]): 16.8 s; Activity (Rattus norvegicus [28]): 37.2 g; Time (Mus musculus [29]): 18.2 s; Time (Mus musculus [30]): 17.7 s; Activity (Rattus norvegicus [31]): 42.5 g; Time (Mus musculus [32]): 18.1 s; Activity (Mus musculus [18]): inactive; Activity (Rattus norvegicus [33]): 59.8 g

Continued by falling Ki [7], values first:

inhibition (Bos taurus) [%] | Ki [7] [nM] | SMILES | Activity (Rattus norvegicus [1]) [g] | Activity (Rattus norvegicus [2]) [g] | Activity (Rattus norvegicus [3]) [g] | Activity (Rattus norvegicus [4]) [g] | Activity (Rattus norvegicus [5]) [g] | Activity (Rattus norvegicus [6]) [g] | further results
> 80 | 3.02 | COc1ccccc1COc1ccc2c(c1)n1ncc(C)c1n[n+]2[O-] |  |  |  |  |  |  | 
> 80 | 2.78 | Cc1cnn2c1nnc1ccc(NCc3ccccc3)cc12 |  |  |  |  |  |  | 
> 80 | 2.44 | [O-][n+]1nc2c(I)cnn2c2cc(NCc3ccc(Cl)cc3)ccc21 |  |  |  |  |  |  | 
> 80 | 1.02 | CN(Cc1ccccc1)c1ccc2c(c1)n1ncc(I)c1n[n+]2[O-] | 29.2 | 62.8 | 61.7 | 28.5 | 26.5 | 60.8 | Time (Mus musculus [8]): 11.8 s; Time (Mus musculus [9]): 17.9 s; Time (Mus musculus [10]): 11.1 s; Time (Mus musculus [11]): 16.8 s; Time (Mus musculus [12]): 18.3 s; Activity (Mus musculus [13]): Active; Activity (Mus musculus [14]): 10%; Time (Mus musculus [15]): 10.4 s; Time (Mus musculus [16]): 10.1 s; Time (Mus musculus [17]): 17.3 s; Activity (Mus musculus [18]): inactive
> 80 | 0.78 | COc1ccccc1CNc1ccc2c(c1)n1ncc(C)c1n[n+]2[O-] |  |  |  |  |  |  | 
